Data published in ChEMBL document CHEMBL4219076, “Synthesis, spectroscopic studies and biological evaluation of acridine derivatives: The role of aggregation on the photodynamic efficiency” (Bioorg Med Chem Lett, 2018).
Each block holds one compound with its values, some of them ahead of it. The source made the active and inactive calls. The calls are words filed in the database; no cut-off is given here.

How the values were obtained:
[1] = Induction of singlet oxygen production in 50% H2O/CH3CN mixture upon irradiation of 365 nanometer light assessed as oxygenation of 1,5-DHN by UV-Visible spectroscopic method; format: functional
Procedure, shortened: (§1)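 Singlet oxygen generation was followed by oxygenation of 1,5-dihydroxynaphthalene to juglone. Sensitizer solutions were irradiated in quartz cuvettes with 365 nm light.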

[2] = tested on: Hep 3B2; test: Cytotoxicity against human Hep3B cells assessed as reduction in cell viability after 3 hrs under dark condition by MTT assay; format: functional, cell-based
[3] = Induction of singlet oxygen production in H2O upon irradiation of 365 nanometer light assessed as oxygenation of 1,5-DHN by measuring quantum yield at 33 uM by UV-Visible spectroscopic method; format: functional; procedure, shortened: as §1
[4] = tested on: Hep 3B2; test: Cytotoxicity against human Hep3B cells assessed as reduction in cell viability at 1 to 20 uM incubated for 3 hrs followed by incubation in compound free medium for 21 hrs under dark condition by MTT assay; format: functional, cell-based
[5] = tested on: HUVEC; test: Cytotoxicity against HUVEC assessed as reduction in cell viability after 3 hrs under dark condition by MTT assay; format: functional, cell-based; details: Homo sapiens
[6] = Drug uptake in human Hep3B cell nuclear membrane at 10 uM after 1 hr by Draq5 staining based bright field microscopic method; format: ADME, cell membranes; details: hep 3b2, 1 h
[7] = tested on: HUVEC; test: Cytotoxicity against HUVEC assessed as cell viability at 1 to 20 uM after 3 hrs under dark condition by MTT assay relative to control; format: functional, Homo sapiens
[8] = tested on: HUVEC; test: Cytotoxicity against HUVEC assessed as cell viability at 1 to 20 uM after 24 hrs under dark condition by MTT assay relative to control; format: functional, Homo sapiens
[9] = Drug uptake in human Hep3B cell mitochondria at 10 uM after 1 hr by Draq5 staining based bright field microscopic method; format: ADME; details: hep 3b2, 1 h
[10] = tested on: HUVEC; test: Cytotoxicity against HUVEC assessed as reduction in cell viability at 1 to 20 uM incubated for 3 hrs followed by incubation in compound free medium for 21 hrs under dark condition by MTT assay; format: functional, cell-based; details: Homo sapiens
[11] = Drug uptake in human Hep3B cell lysosome at 10 uM after 1 hr by Draq5 staining based bright field microscopic method; format: ADME, subcellular; details: hep 3b2, 1 h
[12] = tested on: Hep 3B2; test: Photocytotoxicity in human Hep3B cells assessed as cell damage preincubated for 1 hr followed by 365 nanometer UV light irradiation for 3 mins by propidium iodide staining based confocal fluorescence laser scanning microscopic method; format: functional
Procedure, shortened: (§2)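 Hep3B cells, 30.000 cells/well, exposed to photosensitizer ([…] as printed) for 1 h, then irradiated with a 365 nm UV lamp, 6 W, for 3 min. Damaged or dead cells stained with propidium iodide (1 mM as printed) and imaged by confocal laser scanning microscopy, ex 488 nm, em 500–700 nm. Irradiated control wells received no photosensitizer.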

[13] = Induction of singlet oxygen production in CH3CN upon irradiation of 365 nanometer light assessed as oxygenation of 1,5-DHN by measuring quantum yield at 33 uM by UV-Visible spectroscopic method; format: functional; procedure, shortened: as §1
[14] = Self-aggregating property assessed as diameter of nanostructure by DLS method; format: physicochemical
[15] = Induction of singlet oxygen production in 90% H2O/CH3CN mixture upon irradiation of 365 nanometer light assessed as oxygenation of 1,5-DHN by UV-Visible spectroscopic method; format: functional; procedure, shortened: as §1
[16] = tested on: Hep 3B2; test: Photocytotoxicity in human Hep3B cells assessed as cell damage preincubated for 1 hr followed by 365 nanometer UV light irradiation for 3 mins by propidium iodide/Hoechst 33342 staining based static cytometry coupled fluorescence microscopic method; format: functional
Procedure, shortened: (§3)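 Hep3B cells exposed to photosensitizer for 1 h, then irradiated at 365 nm for 3 min. PI-positive cells were quantified by fluorescence microscopy coupled with static cytometry and expressed as percentage of cells, with untreated cells as reference.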

[17] = Self-aggregating property assessed as diameter of nanostructure by scanning electron microscopic method; format: physicochemical
[18] = Drug uptake in human Hep3B cell endoplasmic reticulum at 10 uM after 1 hr by Draq5 staining based bright field microscopic method; format: ADME, subcellular; details: hep 3b2, 1 h
[19] = tested on: Hep 3B2; test: Cytotoxicity against human Hep3B cells assessed as reduction in cell viability at 1 to 20 uM after 24 hrs under dark condition by MTT assay; format: functional, cell-based
[20] = Self-aggregating property assessed as diameter of nanostructure by transmission electron microscopic method; format: physicochemical
[21] = Dark toxicity in human Hep3B cells assessed as cell damage at 20 uM after 1 hr by propidium iodide/Hoechst 33342 staining based static cytometry coupled fluorescence microscopic method (reference value: 1.25%); details: hep 3b2, 1 h
[22] = tested on: Hep 3B2; test: Photocytotoxicity in human Hep3B cells assessed as cell damage at 20 uM preincubated for 1 hr followed by 365 nanometer UV light irradiation for 3 mins by propidium iodide/Hoechst 33342 staining based static cytometry coupled fluorescence microscopic method (reference value: 1.25%); format: functional; procedure, shortened: as §3
[23] = tested on: HUVEC; test: Cytotoxicity against HUVEC assessed as reduction in cell viability at 1 to 20 uM after 3 hrs under dark condition by MTT assay; format: functional, cell-based; details: Homo sapiens
[24] = tested on: Hep 3B2; test: Photocytotoxicity in human Hep3B cells assessed as cell damage at 10 uM preincubated for 1 hr followed by 365 nanometer UV light irradiation for 3 mins by propidium iodide staining based confocal fluorescence laser scanning microscopic method; format: functional; procedure, shortened: as §2

Drug uptake [6]: Active
Drug uptake [9]: Not Active
Drug uptake [11]: Not Active
Activity [14]: 122 nm
Activity [17]: 93 nm
Drug uptake [18]: Not Active
Activity [20]: 135 nm
SMILES: CC(C)[C@H](NC(=O)c1c2ccccc2nc2ccccc12)C(=O)NCCCCCCCCNC(=O)[C@@H](NC(=O)c1c2ccccc2nc2ccccc12)C(C)C
Activity [1]: inactive
Activity [2]: Dose-dependent effect
IC50 [2]: 29.5 µM
Activity [3]: 0.01
Activity [4]: inactive
Activity [5]: Dose-dependent effect
IC50 [5]: 18.6 µM
Activity [7]: 46%
Activity [8]: 27%
Activity [10]: inactive
Activity [12]: inactive
Activity [13]: 0.96
Activity [15]: inactive
Activity [16]: inactive
Activity [19]: Active

Activity [14]: Not Active
SMILES: CCCNC(=O)[C@@H](NC(=O)c1c2ccccc2nc2ccccc12)C(C)C
Activity [1]: Active
Activity [3]: 0.263
Activity [4]: inactive
Activity [21]: 3.38%
Activity [22]: 8.7%
Activity [23]: inactive
Activity [10]: inactive
Activity [13]: 0.97
Activity [15]: Active
Activity [24]: Active
Activity [19]: inactive
